Experimental findings from publication PMC8741576 (Molecular Diversity, 2022) are described below.

Structures are written as SMILES. Like-named read-outs stand apart in the source and are kept apart here.

The test system of series [1] is HL-60 acute myeloid leukemia cells. Put plainly: Antiproliferative screening, IncuCyte cell growth. It is filed as cell-based. The following applies: Homo sapiens, HL-60, 72 h, read-out: IC50 HL-60.
A short description of series [2]: in vitro. The following applies: human.
In series [3] the test system is Capan-1 pancreatic adenocarcinoma cells. Put plainly: Antiproliferative screening, MTS cell viability assay. It is filed as cell-based. The following applies: Homo sapiens, CAPAN-1, 72 h, read-out: IC50 Capan-1.
In series [4] the test system is HEL 299 normal human lung fibroblasts. Put plainly: Antiproliferative screening on noncancerous cells. The conditions noted are these: Homo sapiens, HEL 299, read-out: IC50 HEL 299.
Series [5] deals with LN-229 glioblastoma cells. The series is described as follows: Antiproliferative screening, MTS cell viability assay. The following applies: Homo sapiens, LN-229, 72 h, read-out: IC50 LN-229. It is filed as cell-based.
For the next series, the system named is HIV-2 ROD. The series is described as follows: Antiretroviral assay in MT-4 cells, cytopathic effect. It is filed as cell-based. An outline of the steps:
(§1)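 MT-4 cells (1 × 10^6 cells/mL) were pre-incubated with test compound for 30 min at 37 °C. HIV-1 NL4.3 or HIV-2 ROD was then added according to the CCID50 of the viral stock. Cytopathic effect was scored microscopically 5 days post-infection. […] SI was taken as the CC50/EC50 ratio.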

Series [6] deals with DND-41 acute lymphoblastic leukemia cells. Put plainly: Antiproliferative screening, IncuCyte cell growth. The series is classed as cell-based. The conditions noted are these: Homo sapiens, DND41, 72 h, read-out: IC50 DND-41.
In series [7] the test system is K-562 chronic myeloid leukemia cells. Put plainly: Antiproliferative screening, IncuCyte cell growth. It is filed as cell-based. The conditions noted are these: Homo sapiens, K562, 72 h, read-out: IC50 K-562.
The test system of series [8] is NCI-H460 lung carcinoma cells. The series is described as follows: Antiproliferative screening, MTS cell viability assay. The following applies: Homo sapiens, NCI-H460, 72 h, read-out: IC50 NCI-H460. It is filed as cell-based.
Another series relates to HIV-1 NL4.3. Put plainly: Antiretroviral assay in MT-4 cells, cytopathic effect. It is filed as cell-based. An outline of the steps:
as §1

Series [9] can be described thus: in vitro. The conditions noted are these: human. This is another data set of the same source.
The subject of the next series is human coronavirus OC43. The series is described as follows: Antiviral assay, virus-induced cytopathic effect, MTS, HEL cells. It is filed as cell-based. The conditions noted are these: HEL cell culture.
Series [10] deals with HCT-116 colorectal carcinoma cells. The series is described as follows: Antiproliferative screening, MTS cell viability assay. The series is classed as cell-based. The following applies: Homo sapiens, HCT-116, 72 h, read-out: IC50 HCT-116.
Series [11] can be described thus: Cytotoxicity in MT-4 cell culture. It is filed as cell-based. The conditions noted are these: human, MT-4 cells.
Series [12] relates to Z-138 non-Hodgkin lymphoma cells. The series is described as follows: Antiproliferative screening, IncuCyte cell growth. It is filed as cell-based. The conditions noted are these: Homo sapiens, Z-138, 72 h, read-out: IC50 Z-138.
The test system of series [13] is human solid tumor and leukemia cell lines. It is filed as cell-based. The conditions noted are these: read-out: Antiproliferative IC50 across cancer cell lines.
A further series concerns MT-4 cells. Put plainly: Cytotoxicity in MT-4 cell culture. The series is classed as cell-based. The conditions noted are these: read-out: Cytotoxicity (CC50); MT-4 cell culture.
For series [14], the system named is C. violaceum ATCC31532 QS-reporter strain. Put plainly: Anti-QS screening, violacein production. The series is classed as cell-based. The conditions noted are these: Chromobacterium violaceum, ATCC31532, read-out: Anti-QS IC50.

Regarding `CCN(CC)CCCC(C)Nc1ccnc2cc(Cl)ccc12` (centres unmarked) [CQ, chloroquine, reference compound], the IC50 in [1] is above 100 µM; in [3], 46.1 ± 1.3 µM; in series [4], 84.7 ± 15.3 µM; in series [5] it was 8.9 ± 2.3 µM; in series [6], 59.5 ± 3.5 µM; in series [7] it was 50.6 ± 2.9 µM. In addition, the IC50 was above 100 µM in [8], 65.5 ± 7.3 µM in [10] and 47.4 ± 5.3 µM in series [12]. For the same compound, the CC50 in the series “in vitro [2]” stood at 40.8 ± 2.2 µM. Moreover, in the series with human coronavirus 229E, the “SI, selectivity index (CC50 to EC50 ratio) 229E” value was 29.1. Further, the “SI, selectivity index (CC50 to EC50 ratio) HIV-2 ROD” value with HIV-2 ROD (MT-4 cell culture) is given as above 26.3. In addition, the “SI, selectivity index (CC50 to EC50 ratio) HIV-1 NL4.3” value with HIV-1 NL4.3 (MT-4 cell culture) was above 3.2. Also, the selectivity ratio in “in vitro [9]” is around 30. For the same compound, the “SI, selectivity index (CC50 to EC50 ratio) OC43” value in the series with human coronavirus OC43 stood at 31.4. Further, the CC50 at 5 days in [11] is above 100 µM.

On to `Nc1cc(Cl)ccc1C(=O)NCCCCNc1ccnc2cc(Cl)ccc12` [Compound 12, 2-Amino-4-chloro-N-{4-[(7-chloroquinolin-4-yl)amino]butyl}benzamide], for which the IC50 in series [1] was 9.8 ± 3.5 µM; in [3], 6.3 ± 2.8 µM; in [4], 7.4 ± 1.2 µM; in series [5], 2.8 ± 1.2 µM; in series [6], 9.2 ± 2.2 µM; in series [7], 8.4 ± 3.2 µM. The IC50 in series [8] was 7.3 ± 1.5 µM; in series [13], 2 to 10 µM; in [10], 8.9 ± 3 µM; in series [12] it was 7.2 ± 2.6 µM. Besides, in the series “in vitro [2]”, the CC50 stood at 8.3 ± 0.78 µM. Further, the “SI, selectivity index (CC50 to EC50 ratio) 229E” value in the series on human coronavirus 229E (HEL cell culture) stood at 4.6. Further, the “SI, selectivity index (CC50 to EC50 ratio) OC43” value in the series with human coronavirus OC43 is listed as above 10.4.

`CC(Cn1cnc2c(N)ncnc21)OCP(=O)(O)O` (centres unmarked) [PMPA, 2-phosphonomethoxypropyl adenine]: the EC50 in the series on HIV-2 ROD (read-out: Antiviral activity (EC50) HIV-2 ROD, MT-4 cell culture, 5 days post-infection) stood at 0.6 µM; in the series with HIV-1 NL4.3 (read-out: Antiviral activity (EC50) HIV-1 NL4.3, MT-4 cell culture, 5 days post-infection), 1.6 µM. The CC50 with MT-4 cells was above 100 µM.

For `Nc1ccc(Br)cc1C(=O)NCCCCNc1ccnc2cc(Cl)ccc12` [Compound 13, 2-Amino-5-bromo-N-{4-[(7-chloroquinolin-4-yl)amino]butyl}benzamide], the IC50 in series [1] is 10.3 ± 3.2 µM; in series [3], 5.4 ± 1.8 µM; in series [4], 7.8 ± 1.8 µM; in [5], 3.1 ± 0.8 µM; in series [14] it was 3.7 µM; in series [6] it was 7.8 ± 4.1 µM. The IC50 in [7] is 7.7 ± 1.1 µM; in [8], 5.3 ± 0.4 µM; in [13], 2 to 10 µM; in series [10] it was 7 ± 0.3 µM; in series [12] it was 6 ± 2.6 µM. Also, in “in vitro [2]”, the CC50 turned out to be 7.5 ± 1.3 µM. For the same compound, the “SI, selectivity index (CC50 to EC50 ratio) 229E” value in the series on human coronavirus 229E (HEL cell culture) is given as 5.4. Further, the “SI, selectivity index (CC50 to EC50 ratio) OC43” value in the series on human coronavirus OC43 was 5.0.

Consider `COc1cc(NC(C)CCCN)c2ncccc2c1` (centres unmarked) [PQ, primaquine, reference compound], for which the IC50 in series [1] is 28.4 ± 1.6 µM; in series [3] it was 45.6 ± 3.5 µM; in series [4], above 100 µM; in series [5], 45.4 ± 1.2 µM; in [6], 50.2 ± 16.7 µM; in series [7], 40.5 ± 6 µM. Besides, the IC50 in series [8] is above 100 µM; in series [10], 53.9 ± 4.2 µM; in series [12], 11.4 ± 1.1 µM. Further, the CC50 in the series “in vitro [2]” is above 100 µM. Further, the “Anti-HIV / antiretroviral activity in words” value with HIV-2 ROD (MT-4 cells) and in the series with HIV-1 NL4.3 (MT-4 cells) was “no anti-HIV activity” throughout. In series [11], this compound returned a CC50 at 5 days of 17.9 ± 8 µM.
